Test results from ChEMBL document CHEMBL4834429, “Discovery of Nanomolar Melanocortin-3 Receptor (MC3R)-Selective Small Molecule Pyrrolidine Bis-Cyclic Guanidine Agonist Compounds Via a High-Throughput "Unbiased" Screening Campaign” (J Med Chem, 2021).

Key:
Type in all cases: functional, cell-based
Melanocortin receptor 5 = Melanocortin receptor 5 (Mus musculus, UniProt P41149); assay: Agonist activity at mouse melanocortin receptor 5 expressed in HEK293 cells assessed as stimulation of intracellular cAMP accumulation incubated for 24 hrs by beta-galactosidase reporter gene assay
Sequence of Melanocortin receptor 5 (P41149 whole entry): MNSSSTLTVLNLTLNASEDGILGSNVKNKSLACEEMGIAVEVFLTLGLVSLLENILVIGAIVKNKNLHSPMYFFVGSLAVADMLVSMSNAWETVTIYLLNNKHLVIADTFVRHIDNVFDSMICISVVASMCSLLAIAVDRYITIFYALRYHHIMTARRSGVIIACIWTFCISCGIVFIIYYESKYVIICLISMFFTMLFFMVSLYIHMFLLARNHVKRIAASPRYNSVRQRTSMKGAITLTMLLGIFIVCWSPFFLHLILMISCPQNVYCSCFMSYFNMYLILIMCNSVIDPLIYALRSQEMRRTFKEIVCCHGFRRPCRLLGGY

[1] = target: Melanocortin receptor 4 (Mus musculus) (UniProt P56450); assay: Agonist activity at mouse melanocortin receptor 4 expressed in HEK293 cells assessed as stimulation of intracellular cAMP accumulation at 10 uM incubated for 24 hrs by beta-galactosidase reporter gene assay relative to control
Sequence of Melanocortin receptor 4 (Mus musculus) (P56450 whole entry): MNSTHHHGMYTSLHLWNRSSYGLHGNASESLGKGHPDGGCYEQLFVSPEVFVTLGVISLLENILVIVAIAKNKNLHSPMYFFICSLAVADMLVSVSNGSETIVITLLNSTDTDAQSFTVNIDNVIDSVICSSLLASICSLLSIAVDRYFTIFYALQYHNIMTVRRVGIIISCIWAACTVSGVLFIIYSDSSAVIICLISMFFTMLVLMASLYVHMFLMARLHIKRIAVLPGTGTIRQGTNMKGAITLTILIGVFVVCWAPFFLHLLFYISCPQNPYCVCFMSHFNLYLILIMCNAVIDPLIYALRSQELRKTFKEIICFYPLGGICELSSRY
How it was run: (§1)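 After lysis, ONPG hydrolysis was read at 405 nm and normalized to Bradford protein and maximal NDP-MSH response. Duplicates, ≥3 independent experiments; 100 μM dropped from fits where toxic.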

[2] = target: Melanocyte-stimulating hormone receptor (Mus musculus, UniProt Q01727); assay: Agonist activity at mouse melanocortin receptor 1 expressed in HEK293 cells assessed as stimulation of intracellular cAMP accumulation incubated for 24 hrs by beta-galactosidase reporter gene assay
Sequence of Melanocyte-stimulating hormone receptor (Q01727 whole entry): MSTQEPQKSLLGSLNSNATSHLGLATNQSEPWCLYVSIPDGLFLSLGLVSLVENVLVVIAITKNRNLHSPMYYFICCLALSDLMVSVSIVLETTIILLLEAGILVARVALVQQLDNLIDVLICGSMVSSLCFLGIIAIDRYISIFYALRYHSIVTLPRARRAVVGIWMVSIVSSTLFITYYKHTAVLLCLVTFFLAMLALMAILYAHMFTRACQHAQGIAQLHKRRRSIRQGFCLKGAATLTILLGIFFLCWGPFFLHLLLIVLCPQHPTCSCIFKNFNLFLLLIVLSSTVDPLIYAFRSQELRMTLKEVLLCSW

Melanocortin receptor 3 [3] = target: T1, Melanocortin receptor 3 (Mus musculus, UniProt P33033); assay: Agonist activity at mouse melanocortin receptor 3 expressed in HEK293 cells assessed as stimulation of intracellular cAMP accumulation incubated for 24 hrs by beta-galactosidase reporter gene assay
T1 sequence (P33033 whole entry): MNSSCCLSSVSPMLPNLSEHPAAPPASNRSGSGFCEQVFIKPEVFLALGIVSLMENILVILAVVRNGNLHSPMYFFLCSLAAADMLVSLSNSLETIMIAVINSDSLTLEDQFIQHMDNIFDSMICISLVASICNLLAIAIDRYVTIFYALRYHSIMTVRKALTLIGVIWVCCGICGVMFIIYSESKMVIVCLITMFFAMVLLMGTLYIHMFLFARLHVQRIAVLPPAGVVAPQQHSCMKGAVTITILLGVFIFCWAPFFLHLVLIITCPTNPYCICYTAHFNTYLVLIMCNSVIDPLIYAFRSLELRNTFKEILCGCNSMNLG

Melanocortin receptor 4 [4] = target: T2, Melanocortin receptor 4 (Mus musculus, UniProt P56450); assay: Agonist activity at mouse melanocortin receptor 4 expressed in HEK293 cells assessed as stimulation of intracellular cAMP accumulation incubated for 24 hrs by beta-galactosidase reporter gene assay; how it was run: as §1
T2 sequence (P56450 whole entry): as the sequence (P56450 whole entry) above

[5] = target: Melanocyte-stimulating hormone receptor (Mus musculus) (UniProt Q01727); assay: Agonist activity at mouse melanocortin receptor 1 expressed in HEK293 cells assessed as stimulation of intracellular cAMP accumulation at 10 uM incubated for 24 hrs by beta-galactosidase reporter gene assay relative to control; how it was run: as §1
Sequence of Melanocyte-stimulating hormone receptor (Mus musculus) (Q01727 whole entry, looked up): as the sequence (Q01727 whole entry) above

[6] = target: Melanocortin receptor 3 (Mus musculus) (UniProt P33033); assay: Agonist activity at mouse melanocortin receptor 3 expressed in HEK293 cells assessed as stimulation of intracellular cAMP accumulation at 10 uM incubated for 24 hrs by beta-galactosidase reporter gene assay relative to control; how it was run: as §1
Sequence of Melanocortin receptor 3 (Mus musculus) (P33033 whole entry): as the sequence (P33033 whole entry) above

Melanocortin receptor 4 [7] = target: T2, Melanocortin receptor 4; assay: Antagonist activity at mouse melanocortin receptor 4 expressed in HEK293 cells assessed as inhibition of NDP-MSH-induced intracellular cAMP accumulation incubated for 24 hrs by beta-galactosidase reporter gene assay; settings: read-out: pA2 (converted)
Melanocortin receptor 3 [8] = target: T1, Melanocortin receptor 3; assay: Antagonist activity at mouse melanocortin receptor 3 expressed in HEK293 cells assessed as inhibition of NDP-MSH-induced intracellular cAMP accumulation incubated for 24 hrs by beta-galactosidase reporter gene assay
[9] = target: Melanocortin receptor 5 (Mus musculus) (UniProt P41149); assay: Agonist activity at mouse melanocortin receptor 5 expressed in HEK293 cells assessed as stimulation of intracellular cAMP accumulation at 10 uM incubated for 24 hrs by beta-galactosidase reporter gene assay relative to control; settings: filed as agonist, time 6.0 hrs, in the assay text read “6 hrs” for “24 hrs”; how it was run: as §1
Sequence of Melanocortin receptor 5 (Mus musculus) (P41149 whole entry): as the sequence (P41149 whole entry) above

Structure (SMILES)	EC50 (Melanocortin receptor 5) [nM]	EC50 [2] [nM]	EC50 (Melanocortin receptor 3 [3]) [nM]	Emax ([1]; filed as agonist) [%]	Emax ([6]; filed as agonist) [%]	also measured
CCC[C@@H]1CN([C@H](Cc2ccccc2)CN2CCC[C@H]2CN2C(=N)NC[C@H]2C(C)C)C(=N)N1CC1CCC(C(C)(C)C)CC1 (stereo not given in full)	940	2300	6200			Emax [1]: 27%
CCC[C@@H]1CN([C@H](CC2CCCCC2)CN2CCC[C@H]2CN2C(=N)NC[C@H]2C(C)C)C(=N)N1CCCC(C)C	1040			40	51	Emax ([5]; filed as agonist): 51%
CC(C)C[C@@H]1CNC(=N)N1C[C@@H]1CCCN1C[C@@H](CC1CCCCC1)N1C[C@@H](C(C)C)N(CC2CCC(C(C)(C)C)CC2)C1=N (stereo not given in full)	560				69	Kb (Melanocortin receptor 4 [7]): 3160 nM; Emax ([5]; filed as agonist): 54%
CC(C)[C@@H]1CNC(=N)N1C[C@@H]1CCCN1C[C@@H](Cc1ccccc1)N1C[C@@H](C(C)C)N(CC2CCC(C(C)(C)C)CC2)C1=N (stereo not given in full)	600	29100			68	
CC(C)CCCN1C(=N)N([C@H](CC2CCCCC2)CN2CCC[C@H]2CN2C(=N)NC[C@H]2C(C)C)C[C@H]1[C@@H](C)O	740	700	5200			
O=C(N[C@@H](Cc1ccc(Cl)cc1)C(=O)N1CCC(Cn2cncn2)(C2CCCCC2)CC1)[C@H]1Cc2ccccc2CN1						EC50 (Melanocortin receptor 4 [4]): 0.9 nM
CC(C)[C@@H]1CNC(=N)N1C[C@@H]1CCCN1C[C@@H](CC1CCCCC1)N1C[C@@H](C(C)C)N(CC23CC4CC(CC(C4)C2)C3)C1=N	580	300	3700	40		
CCC[C@@H]1CN([C@H](Cc2ccccc2)CN2CCC[C@H]2CN2C(=N)NC[C@H]2CC(C)C)C(=N)N1CC12CC3CC(CC(C3)C1)C2	610	7000			74	EC50 (Melanocortin receptor 4 [4]): 1330 nM
CC(C)C[C@@H]1CNC(=N)N1C[C@@H]1CCCN1C[C@@H](Cc1ccccc1)N1C[C@@H](C(C)C)N(CC2CCC(C(C)(C)C)CC2)C1=N (stereo not given in full)	560	6800			62	
CC(C)CCCN1C(=N)N([C@H](Cc2ccccc2)CN2CCC[C@H]2CN2C(=N)NC[C@H]2C(C)C)C[C@H]1C(C)C	1600	10200				Emax [1]: 21%; EC50 (Melanocortin receptor 3 [8]): > 100000 nM
CC(C)CCCN1C(=N)N([C@H](CC2CCCCC2)CN2CCC[C@H]2CN2C(=N)NC[C@H]2C(C)C)C[C@H]1C(C)C	1700	6100		51	51	
CCC[C@@H]1CN([C@H](CC2CCCCC2)CN2CCC[C@H]2CN2C(=N)NC[C@H]2CC(C)C)C(=N)N1CCCC(C)C	1800	2300			58	EC50 (Melanocortin receptor 4 [4]): 6700 nM
CC(C)[C@@H]1CNC(=N)N1C[C@@H]1CCCN1C[C@@H](Cc1ccccc1)N1C[C@@H](C(C)C)N(CC23CC4CC(CC(C4)C2)C3)C1=N	660	47800	4000	54		
CC(C)CCCN1C(=N)N([C@H](CC2CCCCC2)CN2CCC[C@H]2CN2C(=N)NC[C@H]2CC(C)C)C[C@H]1[C@@H](C)O	630	7300		10	58	
CC(C)[C@@H]1CNC(=N)N1C[C@@H]1CCCN1C[C@@H](CC1CCCCC1)N1C[C@@H]([C@@H](C)O)N(CC23CC4CC(CC(C4)C2)C3)C1=N	600	200	370	49		Kb (Melanocortin receptor 4 [7]): 1580 nM
CC(C)C[C@@H]1CNC(=N)N1C[C@@H]1CCCN1C[C@@H](Cc1ccccc1)N1C[C@@H]([C@@H](C)O)N(CC23CC4CC(CC(C4)C2)C3)C1=N	810		360	58		Kb (Melanocortin receptor 4 [7]): 1580 nM; Emax ([5]; filed as agonist): 41%
CC(C)CCCN1C(=N)N([C@H](Cc2ccccc2)CN2CCC[C@H]2CN2C(=N)NC[C@H]2CC(C)C)C[C@H]1C(C)C	1260			10		
CC(C)CCCN1C(=N)N([C@H](Cc2ccccc2)CN2CCC[C@H]2CN2C(=N)NC[C@H]2CC(C)C)C[C@H]1[C@@H](C)O						EC50 (Melanocortin receptor 3 [8]): > 100000 nM; Emax [9]: 77%; Emax ([5]; filed as agonist): 62%
CCC[C@@H]1CN([C@H](Cc2ccccc2)CN2CCC[C@H]2CN2C(=N)NC[C@H]2C(C)C)C(=N)N1CCCC(C)C	2030	22900		41		EC50 (Melanocortin receptor 3 [8]): > 100000 nM
CC(C)CCCN1C(=N)N([C@H](CC2CCCCC2)CN2CCC[C@H]2CN2C(=N)NC[C@H]2CC(C)C)C[C@H]1C(C)C	1850			51		Emax ([5]; filed as agonist): 50%; Emax [6]: 33%
CCC[C@@H]1CN([C@H](CC2CCCCC2)CN2CCC[C@H]2CN2C(=N)NC[C@H]2C(C)C)C(=N)N1CC1CCC(C(C)(C)C)CC1 (stereo not given in full)	540		350	50		Kb (Melanocortin receptor 4 [7]): 1580 nM; Emax ([5]; filed as agonist): 51%
CC(C)CCCN1C(=N)N([C@H](Cc2ccccc2)CN2CCC[C@H]2CN2C(=N)NC[C@H]2C(C)C)C[C@H]1[C@@H](C)O						EC50 (Melanocortin receptor 3 [8]): > 100000 nM; Emax [9]: 40%; Emax ([5]; filed as agonist): 51%
CC(C)C[C@@H]1CNC(=N)N1C[C@@H]1CCCN1C[C@@H](Cc1ccccc1)N1C[C@@H]([C@@H](C)O)N(CC2CCC(C(C)(C)C)CC2)C1=N (stereo not given in full)	530		310			Emax ([5]; filed as agonist): 58%

The remaining molecules from weak to strong by EC50 (Melanocortin receptor 5), led by results:

EC50 (Melanocortin receptor 5) [nM]	EC50 [2] [nM]	EC50 (Melanocortin receptor 3 [3]) [nM]	Emax ([1]; filed as agonist) [%]	Emax ([6]; filed as agonist) [%]	Structure (SMILES)	also measured
530	500		65	75	CCC[C@@H]1CN([C@H](CC2CCCCC2)CN2CCC[C@H]2CN2C(=N)NC[C@H]2CC(C)C)C(=N)N1CC1CCC(C(C)(C)C)CC1 (stereo not given in full)	
510	290	4300			CC(C)[C@@H]1CNC(=N)N1C[C@@H]1CCCN1C[C@@H](CC1CCCCC1)N1C[C@@H](C(C)C)N(CC2CCC(C(C)(C)C)CC2)C1=N (stereo not given in full)	Emax [1]: 28%
500	570		50	70	CC(C)C[C@@H]1CNC(=N)N1C[C@@H]1CCCN1C[C@@H](CC1CCCCC1)N1C[C@@H](C(C)C)N(CC23CC4CC(CC(C4)C2)C3)C1=N	
490	600	420			CC(C)[C@@H]1CNC(=N)N1C[C@@H]1CCCN1C[C@@H](Cc1ccccc1)N1C[C@@H]([C@@H](C)O)N(CC2CCC(C(C)(C)C)CC2)C1=N (stereo not given in full)	Kb (Melanocortin receptor 4 [7]): 316 nM
480				73	CCC[C@@H]1CN([C@H](Cc2ccccc2)CN2CCC[C@H]2CN2C(=N)NC[C@H]2CC(C)C)C(=N)N1CC1CCC(C(C)(C)C)CC1 (stereo not given in full)	Emax [1]: 28%; Emax [5]: 38%
470			51	67	CCC[C@@H]1CN([C@H](CC2CCCCC2)CN2CCC[C@H]2CN2C(=N)NC[C@H]2CC(C)C)C(=N)N1CC12CC3CC(CC(C3)C1)C2	Emax ([5]; filed as agonist): 70%
440	15500			67	CC(C)C[C@@H]1CNC(=N)N1C[C@@H]1CCCN1C[C@@H](Cc1ccccc1)N1C[C@@H](C(C)C)N(CC23CC4CC(CC(C4)C2)C3)C1=N	EC50 (Melanocortin receptor 4 [4]): 8200 nM
340	330	240	55		CC(C)C[C@@H]1CNC(=N)N1C[C@@H]1CCCN1C[C@@H](CC1CCCCC1)N1C[C@@H]([C@@H](C)O)N(CC23CC4CC(CC(C4)C2)C3)C1=N	EC50 (Melanocortin receptor 4 [4]): 650 nM
180	440	360	75		CC(C)[C@@H]1CNC(=N)N1C[C@@H]1CCCN1C[C@@H](Cc1ccccc1)N1C[C@@H]([C@@H](C)O)N(CC23CC4CC(CC(C4)C2)C3)C1=N	Kb (Melanocortin receptor 4 [7]): 1580 nM; EC50 (Melanocortin receptor 4 [4]): 580 nM
150	300	220	41		CC(C)[C@@H]1CNC(=N)N1C[C@@H]1CCCN1C[C@@H](CC1CCCCC1)N1C[C@@H]([C@@H](C)O)N(CC2CCC(C(C)(C)C)CC2)C1=N (stereo not given in full)	Kb (Melanocortin receptor 4 [7]): 1260 nM
140	300	210	45		CC(C)C[C@@H]1CNC(=N)N1C[C@@H]1CCCN1C[C@@H](CC1CCCCC1)N1C[C@@H]([C@@H](C)O)N(CC2CCC(C(C)(C)C)CC2)C1=N (stereo not given in full)	EC50 (Melanocortin receptor 4 [4]): 270 nM
0.7					CSCC[C@H](NC(=O)[C@H](CO)NC(=O)[C@H](Cc1ccc(O)cc1)NC(=O)[C@@H](N)CO)C(=O)N[C@@H](CCC(=O)O)C(=O)N[C@@H](Cc1c[nH]cn1)C(=O)N[C@@H](Cc1ccccc1)C(=O)N[C@@H](CCCN=C(N)N)C(=O)N[C@@H](Cc1c[nH]c2ccccc12)C(=O)NCC(=O)N[C@@H](CCCCN)C(=O)N1CCC[C@H]1C(=O)N[C@H](C(=O)O)C(C)C	EC50 (Melanocortin receptor 4 [4]): 1.6 nM
